{"data": "Experimental data pooled from the literature", "cell line": "MDA-MB-231", "read-out": "cell growth or viability", "note": "Compare with care: the assays were run in different laboratories. pEC50: −log10 of the molar value."}
{"SMILES": "Nc1nc(S)nc(O)c1N=Cc1cn(-c2ccccc2)nc1-c1ccccc1", "time": "48 h", "endpoint": "CC50", "value": "> 20 µM"}
{"SMILES": "O=C(NN=Cc1ccc(Br)cc1)C1CC(=O)N(c2ccc(F)cc2F)C1 (stereo not drawn)", "technique": "MTT", "time": "72 h", "endpoint": "pEC50", "value": 4.65}
{"SMILES": "NCCC(=O)Nc1ccccc1/N=c1\\cc(-c2ccc3c(c2)OCCO3)oc2cc(F)ccc12", "technique": "CCK-8", "tested at": "1 µM", "endpoint": "inhibition", "value": "52.9%"}
{"SMILES": "Cc1ccc(-c2nn(-c3ccccc3)cc2C=Nc2c(N)nc(S)nc2O)cc1", "time": "48 h", "endpoint": "CC50", "value": "14.3 µM"}
{"SMILES": "COc1cccc(NC(=O)Nc2ccc(Oc3nc4ccccc4n4cnnc34)cc2)c1", "technique": "MTT", "tested at": "3.125 µM", "time": "24 h", "endpoint": "viability", "value": "91.5%"}
{"SMILES": "COc1cccc2c1C(=O)c1c(O)c3c(c(O)c1C2=O)C[C@@](O)(C(=O)CO)C[C@@H]3O[C@H]1C[C@H](N)[C@H](O)[C@H](C)O1", "technique": "MTT", "time": "72 h", "endpoint": "pEC50", "value": 7.66}
{"SMILES": "NCCC(=O)Nc1ccc(/N=c2\\cc(-c3ccc4c(c3)OCO4)oc3ccccc23)cc1", "technique": "CCK-8", "tested at": "1 µM", "endpoint": "inhibition", "value": "5.95%"}
{"SMILES": "O=C(Nc1ccccc1)Nc1ccc(Oc2nc3ccccc3n3cnnc23)cc1", "technique": "MTT", "tested at": "3.125 µM", "time": "24 h", "endpoint": "viability", "value": "100%"}
{"SMILES": "C[C@H](N)C(=O)Nc1ccccc1/N=c1\\cc(-c2ccc3c(c2)OCCO3)oc2c(N)cccc12", "technique": "CCK-8", "tested at": "1 µM", "endpoint": "inhibition", "value": "-1.6%"}
{"SMILES": "CCN(CC)CCNC(=O)c1c(C)[nH]c(/C=C2\\C(=O)Nc3ccc(F)cc32)c1C", "technique": "MTT", "time": "72 h", "endpoint": "pEC50", "value": 5.47}
{"SMILES": "O=C(Nc1ccc(Cl)cc1)Nc1ccc(Oc2nc3ccccc3n3cnnc23)cc1", "technique": "MTT", "tested at": "100 µM", "time": "24 h", "endpoint": "viability", "value": "46.6%"}
{"SMILES": "CCNc1nc2ccc(-c3c/c(=N\\c4ccccc4NC(=O)CCN)c4ccccc4o3)cc2o1", "technique": "CCK-8", "tested at": "1 µM", "endpoint": "inhibition", "value": "54.2%"}
